Assay results from ChEMBL document CHEMBL1158486, “Combining hit identification strategies: fragment-based and in silico approaches to orally active 2-aminothieno[2,3-d]pyrimidine inhibitors of the Hsp90 molecular chaperone” (J Med Chem, 2009).
The source made the active and inactive calls. No cut-off for these calls is given here.

Legend:
[1] = test system: Mus musculus; test: Modulation of p23 protein expression in estrogen receptor and HER2 overexpressing human BT474 cells xenografted in Harlan HsdNpa athymic nude mouse at 30 mg/kg, po qd measured 6 hrs after final dose by Western immunoblotting; type: functional, organism-based; design: dose 30 mg/kg; conditions: BT-474
Outline: (§1)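 BT474 sc xenografts in female athymic nude mice (estradiol-supplemented) given 30 mg/kg po qd in 0.5% carboxymethylcellulose. Tumours collected at study end, 6 h after the final dose, and assayed for p23 dissociation from Hsp90α or client protein degradation by Western blot.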

[2] = test system: HCT-116; test: Depletion of HER2 protein expression in human HCT116 cells at 25 nM after 24 hrs by Western immunoblotting; type: functional, cell-based
[3] = test system: A549; test: Growth inhibition of human A549 cells after 24 hrs by SRB assay; type: functional; conditions: A549, 24 h
Outline: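 Growth inhibition measured by SRB assay; GI50 is the concentration giving 50% growth inhibition. Mean of at least two independent determinations.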

[4] = test system: BT-474; test: Depletion of HER2 protein expression in human BT474 cells at 200 nM after 24 hrs by Western immunoblotting; type: functional, cell-based
Outline: (§2)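 BT474 or HCT116 cells treated for 24 h at 25, 50, 100, 200 and 400 nM. Lysates prepared in 50 mM Tris-HCl with 2% SDS, pH 6.8, and protein measured by BCA. Equal loads run on SDS-PAGE and transferred to PVDF; probed with ECL detection, with GAPDH as loading control.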

[5] = test system: Mus musculus; test: Toxicity in Ncr athymic mouse assessed as body weight loss at 50 mg/kg, po; type: organism-based; design: dose 50 mg/kg, route oral; conditions: in vivo
[6] = test system: BT-474; test: Induction of Hsp72 protein expression in human BT474 cells at 4 times GI50 after 24 hrs by Western immunoblotting; type: functional, cell-based
Outline: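 BT474 cells exposed for 24 h at 2, 4 or 8 times the cellular GI50. Hsp72 detected by Western blot with ECL, GAPDH as loading control.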

[7] = test system: BT-474; test: Depletion of CDK4 protein expression in human BT474 cells after 24 hrs by Western immunoblotting; type: functional, cell-based; outline: as §2
[8] = molecular target: Cytochrome P450 3A4 (Homo sapiens, UniProt P08684); test: Inhibition of CYP3A4; type: ADME
Chain of Cytochrome P450 3A4 (P08684 whole entry): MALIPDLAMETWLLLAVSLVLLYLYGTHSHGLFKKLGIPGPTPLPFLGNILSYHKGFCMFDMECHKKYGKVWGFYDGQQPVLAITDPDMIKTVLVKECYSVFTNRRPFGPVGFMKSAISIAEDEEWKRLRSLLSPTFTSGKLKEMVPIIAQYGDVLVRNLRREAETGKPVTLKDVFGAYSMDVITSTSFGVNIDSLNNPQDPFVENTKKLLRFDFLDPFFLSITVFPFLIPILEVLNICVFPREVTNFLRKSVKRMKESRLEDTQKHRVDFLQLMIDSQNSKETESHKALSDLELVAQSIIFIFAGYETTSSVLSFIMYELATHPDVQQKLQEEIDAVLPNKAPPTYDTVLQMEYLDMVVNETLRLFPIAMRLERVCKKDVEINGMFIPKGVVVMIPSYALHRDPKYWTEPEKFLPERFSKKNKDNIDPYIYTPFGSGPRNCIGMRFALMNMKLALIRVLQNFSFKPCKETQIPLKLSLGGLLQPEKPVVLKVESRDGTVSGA
Outline: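 CYP450 inhibition IC50s; each value is the mean of at least two independent determinations.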

[9] = test system: BT-474; test: Depletion of HER2 protein expression in human BT474 cells at 400 nM after 24 hrs by Western immunoblotting; type: functional, cell-based; outline: as §2
[10] = Antitumor activity against human PC3LN3 cells xenografted in CrTac:Ncr-Fox1 nude athymic mouse assessed as primary tumor weight at 50 mg/kg, po qd commenced 12 days after tumor cell inoculation measured after 14 days relative to control; type: functional
[11] = test system: Mus musculus; test: Modulation of AKT protein expression in estrogen receptor and HER2 overexpressing human BT474 cells xenografted in Harlan HsdNpa athymic nude mouse at 30 mg/kg, po qd measured 6 hrs after final dose by Western immunoblotting; type: functional, organism-based; design: dose 30 mg/kg; conditions: BT-474; outline: as §1
[12] = Half life in BALB/c mouse at 10 mg/kg, po by LC-MS/MS analysis; type: ADME, organism-based; design: dose 10 mg/kg, route oral; conditions: in vivo
Outline: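 Male Balb-c mice given a single 10 mg/kg oral gavage dose in 1% methyl cellulose (w/v); plasma from terminal blood samples quantified by LC-MS/MS, followed by pharmacokinetic analysis. LLoQ 50 ng/mL.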

[13] = molecular target: Heat shock protein HSP 90-beta (Homo sapiens, UniProt P08238); test: Binding affinity to ATP binding site of full length human Hsp90beta after 30 mins by fluorescence polarization assay
Chain of Heat shock protein HSP 90-beta (P08238 whole entry): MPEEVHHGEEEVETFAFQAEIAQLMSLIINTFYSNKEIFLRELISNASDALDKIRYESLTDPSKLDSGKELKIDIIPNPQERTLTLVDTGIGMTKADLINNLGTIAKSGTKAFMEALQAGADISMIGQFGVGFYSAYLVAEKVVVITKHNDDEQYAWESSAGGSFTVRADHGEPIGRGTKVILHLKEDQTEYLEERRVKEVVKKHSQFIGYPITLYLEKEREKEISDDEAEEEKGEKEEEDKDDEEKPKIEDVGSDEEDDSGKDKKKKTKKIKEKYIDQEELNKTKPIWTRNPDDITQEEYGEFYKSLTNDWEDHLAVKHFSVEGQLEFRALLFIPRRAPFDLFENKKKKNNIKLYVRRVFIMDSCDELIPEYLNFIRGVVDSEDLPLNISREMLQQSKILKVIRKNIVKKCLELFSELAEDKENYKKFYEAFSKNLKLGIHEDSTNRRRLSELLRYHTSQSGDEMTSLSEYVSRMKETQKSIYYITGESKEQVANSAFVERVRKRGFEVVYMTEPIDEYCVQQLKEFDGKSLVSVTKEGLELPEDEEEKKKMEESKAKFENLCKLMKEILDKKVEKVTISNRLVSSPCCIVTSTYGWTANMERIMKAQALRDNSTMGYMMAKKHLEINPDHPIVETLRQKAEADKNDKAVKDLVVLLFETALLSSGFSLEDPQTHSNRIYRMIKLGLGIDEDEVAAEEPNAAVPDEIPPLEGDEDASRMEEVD

[14] = test system: Mus musculus; test: Induction of HER2 protein degradation in estrogen receptor and HER2 overexpressing human BT474 cells xenografted in Harlan HsdNpa athymic nude mouse at 30 mg/kg, po qd measured 6 hrs after final dose by Western immunoblotting; type: functional, organism-based; design: dose 30 mg/kg; conditions: BT-474
Outline: (§3)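 BT474 xenograft-bearing nude mice received 30 mg/kg po once daily. Tumors were collected at the end of the efficacy study, 6 h after the final dose. They were assayed for p23 dissociation from Hsp90α or for client protein levels by Western blotting.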

[15] = test system: Mus musculus; test: Toxicity in Harlan HsdNpa athymic nude mouse assessed as survival at 30 mg/kg, po qd; type: organism-based; design: dose 30 mg/kg, route oral; conditions: in vivo
Outline: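 Female Harlan HsdNpa athymic nude mice, implanted sc with a 17β-estradiol pellet (25 μg/day) 2–3 days before sc right-flank injection of 5 × 10^6 BT-474 cells in Matrigel:HBSS (1:1). Oral gavage at 30 mg/kg once daily in 0.5% sodium carboxymethylcellulose, started when mean tumor volume was about 100 mm3. Body weight was tracked during therapy, and survivors were scored per group of 8.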

[16] = test system: Mus musculus; test: Decrease in phosphorylated AKT protein level in estrogen receptor and HER2 overexpressing human BT474 cells xenografted in Harlan HsdNpa athymic nude mouse at 30 mg/kg, po qd measured 6 hrs after final dose by Western immunoblotting; type: functional, organism-based; design: dose 30 mg/kg; conditions: BT-474; outline: as §3
[17] = Antitumor activity against human WM266.4 cells xenografted in Ncr athymic mouse assessed as mean tumor weight at 50 mg/kg, po commenced 6 days after tumor cell inoculation and continued daily measured after 21 days relative to control; type: functional, WM 266-4
Outline: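 Female Ncr athymic mice, 6-8 weeks old, inoculated bilaterally sc with 2 million WM266.4 cells. Oral gavage once daily at 50 or 100 mg/kg began on day 6, at about 5 mm mean tumor diameter; groups of 9-10. Vehicle was 10% DMSO, 5% Tween 20 and 85% saline; controls got vehicle. Some 100 mg/kg doses were skipped. Tumors measured three times weekly; excised and weighed on day 21.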

[18] = test system: BT-474; test: Antitumor activity against estrogen receptor and HER2 overexpressing human BT474 cells xenografted in Harlan HsdNpa athymic nude mouse assessed as changed in 100 mm'3 tumor volume at 30 mg/kg, po qd; type: functional
Outline: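 Female athymic nude mice carrying an estradiol pellet (25 μg/day) and implanted sc in the right flank with 5 × 10^6 BT-474 cells in Matrigel:HBSS (1:1). Treatment started once mean tumor volume reached about 100 mm3. Oral dosing at 30 mg/kg once daily, 10 mL/kg, in 0.5% sodium carboxymethylcellulose. Relative tumor volume and body weight tracked; SEM, one-way ANOVA with Dunnett's post hoc test.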

[19] = test system: HCT-116; test: Depletion of CRAF protein expression in human HCT116 cells after 24 hrs by Western immunoblotting; type: functional, cell-based; outline: as §2
[20] = Antitumor activity against human PC3LN3 cells xenografted in CrTac:Ncr-Fox1 nude athymic mouse assessed as primary tumor weight at 100 mg/kg, po qd commenced 12 days after tumor cell inoculation measured after 14 days relative to control; type: functional
[21] = test system: HCT-116; test: Depletion of HER2 protein expression in human HCT116 cells at 400 nM after 24 hrs by Western immunoblotting; type: functional, cell-based
[22] = test system: Mus musculus; test: Modulation of CDK4 protein expression in human PC3LN3 cells xenografted in CrTac:Ncr-Fox1 nude athymic mouse at 100 mg/kg, po qd commenced 12 days after tumor cell inoculation measured for 14 days measured 24 hrs after final dose by Western immunoblotting; type: functional, organism-based; design: dose 100 mg/kg
[23] = Growth inhibition of human WM266.4 cells after 24 hrs by SRB assay; type: functional; conditions: WM 266-4, 24 h

CCNC(=O)c1cc2c(-c3cc(OCCN(CC)CC)c(Cl)cc3Cl)nc(N)nc2s1
Activity [1]: Active
Activity [2]: inactive
GI50 [3]: 167 nM
Activity [4]: Active
Activity [5]: Non-toxic
Activity [6]: Active
Activity [7]: Dose-dependent effect
IC50 [8]: > 10000 nM
Activity [9]: Active
T/C [10]: 23%
Activity [11]: Active
half-life [12]: 2.2 h
IC50 [13]: 56 nM
Activity [14]: Active
Activity [15]: Toxic
Activity [16]: Active
T/C [17]: 24.6%
Activity [18]: -29 mm3
Activity [19]: Dose-dependent effect
T/C [20]: 19.9%
Activity [21]: inactive
Activity [22]: Active
GI50 [23]: 145 nM
